In brackets after ≈: the same amount, converted by molar mass.
Experiments:
Escherichia coli = assay: In vitro antibacterial activity of compound against Escherichia coli SKF 12140; type: functional
Streptococcus pneumoniae = assay: In vitro antibacterial activity of compound against Streptococcus pneumoniae UC 41; type: functional
In short: (§1)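 Streptococcal MICs were run by twofold microdilution in Todd-Hewitt broth over 128-0.0001 µg/mL. Inoculum was 10^4 cfu/mL, with incubation at 37 °C for 18-24 h.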

[1] = system: Mycobacterium tuberculosis; assay: In vitro antibacterial activity of compound against Mycobacterium tuberculosis H37Rv ATCC 9660; type: functional
[2] = system: Staphylococcus epidermidis; assay: In vitro antibacterial activity of compound against Staphylococcus epidermidis ATCC 12228; type: functional
In short: (§2)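 Twofold microdilution MIC in Iso-Sensitest broth over 128-0.0001 µg/mL. Inoculum was 10^4 cfu/mL, with incubation at 37 °C for 18-24 h.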

Pseudomonas aeruginosa = assay: In vitro antibacterial activity of compound against Pseudomonas aeruginosa ATCC 10145; type: functional; in short: as §2
Enterococcus faecalis = assay: In vitro antibacterial activity of compound against Streptococcus faecalis ATCC 7080.; type: functional; in short: as §2
Mycobacterium avium [3] = assay: Minimum inhibitory concentration of compound against 20 Mycobacterium avium complex (MAC) clinical isolates
Mycobacterium avium [4] = assay: 50% inhibition of the 20 Mycobacterium (MAC) avium complex clinical isolates; type: functional
In short: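 Agar-dilution MICs, 2-fold dilutions over 128-0.0001 μg/mL, on Middlebrook 7H10 agar with 2% glycerol and 10% OADC. Organisms from Loevenstein-Jensen slants were grown in 7H9 broth with 0.5% Tween and 10% OADC, adjusted to McFarland no. 1, and spotted with a multipoint inoculator. Plates were sealed and incubated at 22, 30 or 37 °C for 4-20 days depending on strain.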

Streptococcus pyogenes = assay: In vitro antibacterial activity of compound against Streptococcus pyogenes C 203 SKF 13400; type: functional; in short: as §1
Staphylococcus aureus [5] = assay: In vitro antibacterial activity of compound against Staphylococcus aureus Tour L 165; type: functional; in short: as §2
Mycobacterium avium [6] = assay: 90% inhibition of the 20 Mycobacterium avium complex (MAC) clinical isolates
Klebsiella pneumoniae = assay: In vitro antibacterial activity of compound against Klebsiella pneumoniae ISM; type: functional
Neisseria gonorrhoeae = assay: In vitro antibacterial activity of compound against Neisseria gonorrhoeae ISM 68/126; type: functional
Proteus vulgaris = assay: In vitro antibacterial activity of compound against Proteus vulgaris X19H ATCC 881; type: functional
Haemophilus influenzae = assay: In vitro antibacterial activity of compound against Haemophilus influenzae ATCC 19418; type: functional
Staphylococcus aureus [7] = assay: Activity in the murine model (OS route) of Staphylococcus aureus tour septicemia; type: functional
In short: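 Male and female CD1 mice (18-22 g) were infected ip with S. aureus Tour. The challenge was set so untreated mice died within 48 h. Groups were five mice, dosed once daily for 3 days starting immediately after infection. ED50 was calculated on day 10 from the percentage surviving at each dose.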

SMILES | MIC (Escherichia coli) [µg/mL] | MIC (Streptococcus pneumoniae) [µg/mL] | MIC [1] [µg/mL] | MIC [2] [µg/mL] | MIC (Pseudomonas aeruginosa) [µg/mL] | MIC (Enterococcus faecalis) [µg/mL] | MIC (Mycobacterium avium [3]) [µg/mL] | MIC50 (Mycobacterium avium [4]) [µg/mL] | MIC (Streptococcus pyogenes) [µg/mL] | MIC (Staphylococcus aureus [5]) [µg/mL] | MIC90 (Mycobacterium avium [6]) [µg/mL] | MIC (Klebsiella pneumoniae) [µg/mL] | MIC (Neisseria gonorrhoeae) [µg/mL] | MIC (Proteus vulgaris) [µg/mL] | MIC (Haemophilus influenzae) [µg/mL] | ED50 (Staphylococcus aureus [7]) [mg/kg]
COC1/C=C/OC2(C)Oc3c(C)c(O)c4c(O)c(c5sc(N6CCN(C)CC6)nc5c4c3C2=O)NC(=O)/C(C)=C\C=C\C(C)C(O)C(C)C(O)C(C)C(OC(C)=O)C1C (stereo not drawn) | 2 (≈ 2.39 µM) | 0.125 (≈ 0.149 µM) | 2 (≈ 2.39 µM) | 0.063 (≈ 0.0753 µM) | 8 (≈ 9.56 µM) | 0.032 (≈ 0.0382 µM) | 16 (≈ 19.1 µM) | 64 (≈ 76.5 µM) | 0.032 (≈ 0.0382 µM) | 0.004 (≈ 0.00478 µM) | 64 (≈ 76.5 µM) | 16 (≈ 19.1 µM) | 16 (≈ 19.1 µM) | 32 (≈ 38.2 µM) | 0.5 (≈ 0.597 µM) | –
COC1/C=C/OC2(C)Oc3c(C)c(O)c4c(O)c(c5sc(N6CCN(CCO)CC6)nc5c4c3C2=O)NC(=O)/C(C)=C\C=C\C(C)C(O)C(C)C(O)C(C)C(OC(C)=O)C1C (stereo not drawn) | 8 (≈ 9.23 µM) | 0.008 (≈ 0.00923 µM) | 1 (≈ 1.15 µM) | 0.125 (≈ 0.144 µM) | 16 (≈ 18.5 µM) | 4 (≈ 4.61 µM) | – | – | 0.016 (≈ 0.0185 µM) | 0.016 (≈ 0.0185 µM) | – | 32 (≈ 36.9 µM) | 0.125 (≈ 0.144 µM) | 16 (≈ 18.5 µM) | 0.125 (≈ 0.144 µM) | > 20
